18 molecules from ChEMBL document CHEMBL4184083, “Design, synthesis and biological evaluation of glutamic acid derivatives as anti-oxidant and anti-inflammatory agents” (Bioorg Med Chem Lett, 2018) can be followed below.

In brackets after ≈: the same amount, converted by molar mass. Activity calls are given as the source filed them. The rule behind the calls is not given here.

Data set [1] can be described thus: Antioxidant activity assessed as DPPH radical scavenging activity incubated under dark condition for 30 mins by spectrophotometric analysis. The data set is classed as functional. In short, it runs like this:
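DPPH radical reduction (violet to colorless in ethanol) monitored spectrophotometrically; ascorbic acid run as reference; IC50 reported in µg/ml.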

Data set [2] has as its system RAW264.7. In words: Cytotoxicity against mouse RAW264.7 cells assessed as decrease in cell viability at 100 ug/ml after 24 hrs by WST-1 assay. The class given is cell-based. The settings on record: raw264.7, 24 h.
The nature of data set [3]: Chemical stability of the compound assessed as parent compound remaining at 1 mg/ml measured after 1 day at 45 degC by HPLC method (reference value: 100%). The data set is classed as physicochemical. The settings on record: read-out: Stability. The method in brief:
(§1)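 Sample dissolved at 1 mg in 1 mL distilled water, stored at 45 °C and analysed by HPLC at intervals up to 28 days; remaining amount expressed relative to day-0 HPLC peak area set as 100%.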

Data set [4] can be described thus: Chemical stability of the compound assessed as parent compound remaining at 1 mg/ml measured after 14 days at 45 degC by HPLC method (reference value: 100%). The settings on record: read-out: Stability. The class given is physicochemical. In short, it runs like this: as §1
Data set [5] in a line: Chemical stability of the compound assessed as parent compound remaining at 1 mg/ml measured after 7 days at 45 degC by HPLC method (reference value: 100%). The data set is classed as physicochemical. To be noted: read-out: Stability. In short, it runs like this: as §1
The subject of data set [6] is Danio rerio. Description: Antiinflammatory activity in Tg(mpx:GFP) zebrafish larvae assessed as decrease in neutrophil recruitment to wounded tail fin at 10 to 50 ug/ml dosed 4 hrs post amputation measured after 6 hrs. The data set is classed as functional, organism-based.
A short description of data set [7]: Chemical stability of the compound assessed as parent compound remaining at 1 mg/ml measured after 28 days at 45 degC by HPLC method (reference value: 100%). To be noted: read-out: Stability. The class given is physicochemical. In short, it runs like this: as §1
The test system of data set [8] is RAW264.7. In words: Antiinflammatory activity in mouse RAW264.7 cells assessed as inhibition of LPS-induced nitric oxide production after 24 hrs by Griess reagent based assay. The data set is classed as functional, cell-based. In short, it runs like this:
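RAW264.7 mouse macrophages co-treated with LPS (0.3 μg/mL) plus the test agent at a range of concentrations; NO output quantified as nitrite accumulated in culture medium after 24 h incubation.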

Data set [9] can be described thus: Chemical stability of the compound assessed as parent compound remaining at 1 mg/ml measured after 21 days at 45 degC by HPLC method (reference value: 100%). The data set is classed as physicochemical. The settings on record: read-out: Stability. The method in brief:
as §1

The species entered for data set [10] is Danio rerio. Description: Effect on neutrophil recruitment to wounded tail fin in Tg(mpx:GFP) zebrafish larvae at 10 to 50 ug/ml measured after 6 hrs. The class given is ADME, organism-based.

With `N[C@@H](CCC(=O)NNc1ccc(O)cc1O)C(=O)O`, the IC50 in [1] came to 28.01 µg/mL (≈ 104 µM).
In the case of `CCc1ccccc1NNC(=O)CC[C@H](N)C(=O)O`, the IC50 in data set [1] amounted to 17.14 µg/mL (≈ 64.6 µM).
Take `Cc1ccccc1NNC(=O)CC[C@H](N)C(=O)O`: the Activity result in the data set with RAW264.7 [2] is given as “Non-Toxic”. Besides, the remaining at 24 h, 1 mg/ml in [3] worked out at 82.3%. Besides, in [4], the remaining at 336 h, 1 mg/ml worked out at 56.7%. Also, the remaining at 168 h, 1 mg/ml in data set [5] was 73.8%. The IC50 in data set [1] is 6.24 µg/mL (≈ 24.8 µM).
With `N[C@@H](CCC(=O)Nc1ccccc1O)C(=O)O`, in data set [1], the IC50 came out at 162.42 µg/mL (≈ 682 µM).
In the case of `Cl.NC(CCC(=O)O)C(=O)NNc1ccccc1O` (configuration not stated), the IC50 in data set [1] is 37.19 µg/mL.
For `CS(=O)(=O)c1ccc(NNC(=O)CC[C@H](N)C(=O)O)c(F)c1`, the Activity result in the data set on RAW264.7 [2] and in the data set listed under Danio rerio [10] was “Non-Toxic” throughout. The remaining at 24 h, 1 mg/ml in data set [3] was 99.4%. Moreover, in the data set with Danio rerio [6], the outcome was Active. Further, the remaining at 672 h, 1 mg/ml in data set [7] was 87.2%. For the same molecule, in the data set on RAW264.7 [8], the inhibition entry is “Dose-dependent effect”. For the same molecule, the remaining at 504 h, 1 mg/ml in [9] turned out to be 88.8%. Besides, the remaining at 336 h, 1 mg/ml in [4] stood at 87%. In addition, the remaining at 168 h, 1 mg/ml in [5] was determined as 95%. Also, in data set [1], the IC50 is 8.72 µg/mL (≈ 26.2 µM).
Consider `Cc1ccc(NNC(=O)CC[C@H](N)C(=O)O)c(C)c1`, for which, in [1], the IC50 stood at 15.75 µg/mL (≈ 59.4 µM).
Turning to `N[C@@H](CCC(=O)NNc1cccc(F)c1)C(=O)O`, the IC50 in [1] amounted to 11.44 µg/mL (≈ 44.8 µM).
With `N[C@@H](CCC(=O)NNc1ccc(F)cc1)C(=O)O`, in data set [1], the IC50 was 13.77 µg/mL (≈ 53.9 µM).
Regarding `N[C@@H](CCC(=O)NNc1cccc(O)c1)C(=O)O`, the IC50 in [1] amounted to 10.67 µg/mL (≈ 42.1 µM).
With `O=C(CC[C@H](NC(=O)OCc1ccccc1)C(=O)OCc1ccccc1)NNc1ccccc1OCc1ccccc1`, in data set [1], the IC50 came to 44.98 µg/mL (≈ 79.2 µM).
`N[C@@H](CCC(=O)NNc1cc(O)cc(O)c1)C(=O)O`: in [1], the IC50 amounted to 316.86 µg/mL (≈ 1180 µM).
On to `Cc1ccc(NNC(=O)CC[C@H](N)C(=O)O)cc1`, for which the Activity entry in the data set on RAW264.7 [2] is on record as “Non-Toxic”. Also, in data set [3], the remaining at 24 h, 1 mg/ml worked out at 85.1%. Moreover, the remaining at 672 h, 1 mg/ml in data set [7] worked out at 50.4%. Further, the remaining at 504 h, 1 mg/ml in data set [9] is 58.1%. In data set [4], the remaining at 336 h, 1 mg/ml amounted to 72.2%. Besides, the remaining at 168 h, 1 mg/ml in data set [5] was 82%. Moreover, in data set [1], the IC50 was 9.99 µg/mL (≈ 39.8 µM).
For `N[C@@H](CCC(=O)NNc1ccccc1F)C(=O)O`, in [1], the IC50 was determined as 10.86 µg/mL (≈ 42.5 µM).
Regarding `CS(=O)(=O)c1ccc(NNC(=O)CC[C@H](N)C(=O)O)cc1`, the remaining at 24 h, 1 mg/ml in data set [3] was found to be 100%. Besides, the remaining at 672 h, 1 mg/ml in [7] was 70.7%. The remaining at 504 h, 1 mg/ml in [9] came to 79.2%. Besides, in data set [4], the remaining at 336 h, 1 mg/ml is 85.5%. Moreover, the remaining at 168 h, 1 mg/ml in data set [5] turned out to be 94.6%. In data set [1], the IC50 is 9.57 µg/mL (≈ 30.3 µM).
On to `O=C1O[C@H]([C@@H](O)CO)C(O)=C1O` [ASCORBIC ACID], for which, in [1], the IC50 was determined as 17.38 µg/mL (≈ 98.7 µM).
For `N[C@@H](CCC(=O)NNc1ccccc1O)C(=O)O`, in [3], the remaining at 24 h, 1 mg/ml amounted to 45.7%.
Take `Cc1cccc(NNC(=O)CC[C@H](N)C(=O)O)c1`: the IC50 in [1] worked out at 10.1 µg/mL (≈ 40.2 µM).
